Reference: ChEMBL document CHEMBL1143122, “Novel analogs of D-e-MAPP and B13. Part 1: synthesis and evaluation as potential anticancer agents” (Bioorg Med Chem, 2008)

test system: MCF7; experiment: Antiproliferative activity against human MCF7 cells after 48 hrs; type: functional, cell-based; conditions: MCF7, 48 h

SMILES | IC50
CCCCCCCCCCCCCC(=O)N[C@H](CO)[C@H](O)c1ccc(NC(=O)CCCCC[n+]2ccccc2)cc1.[Br-] | 20 µM
CCCCCCCCCCCCCC(=O)N(C)[C@H](C)[C@@H](O)c1ccccc1 | > 10 µM
CCCCCCCCCCCCNC(=O)N[C@@H](CO)[C@@H](O)c1ccc([N+](=O)[O-])cc1 | > 10 µM
CCCCCCCCCCCCCC(=O)N(C)[C@H](C)[C@H](O)c1ccccc1 | > 10 µM
CCCCCCCCCCCCCC(=O)N(C)[C@@H](C)[C@H](O)c1ccccc1 | > 10 µM
CCCCCCCCCCCCNC(=O)N[C@H](C)[C@@H](O)c1ccccc1 | > 10 µM
CCCCCCCCCCCCCC(=O)N(C)[C@@H](C)[C@@H](O)c1ccccc1 | > 10 µM
CCCCCCCCCCCCNC(=O)N[C@@H](C)[C@H](O)c1ccccc1 | > 10 µM
CCCCCCCCCCCCN[C@H](C)[C@@H](O)c1ccccc1 | 9 µM
CCCCCCCCCCCCNC(=O)N[C@H](CO)[C@H](O)c1ccc([N+](=O)[O-])cc1 | > 10 µM
CCCCCCCCCCCCCC(=O)N[C@H](CO)[C@H](O)c1ccc([N+](=O)[O-])cc1 | 14 µM
CCCCCCCCCCCCCC(=O)N[C@H](C)[C@@H](O)c1ccccc1 | 30 µM

test system: MCF7; experiment: Drug level in human MCF7 cells at 10 uM per 10^6 cells after 0.5 hrs; type: ADME, cell-based; conditions: mcf7, 0.5 h
Procedure, shortened: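 MCF7 cells kept in RPMI 1640 with 10% fetal calf serum at 37 °C, 5% CO2, then treated with 10 μM analog. Intracellular analog measured over time by HPLC-MS in positive-ion MRM mode. Quantified against calibration curves made by spiking an artificial matrix with standards plus internal standard, using analyte/IS peak-area ratios and linear regression. Reported as pmol per 1×10^6 cells.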

SMILES | Drug uptake
CCCCCCCCCCCCCC(=O)N[C@H](CO)[C@H](O)c1ccc(NC(=O)CCCCC[n+]2ccccc2)cc1.[Br-] | 800 pmol
